Test results taken from ChEMBL document CHEMBL4000162, “Arborinane Triterpenoids from Rubia philippinensis Inhibit Proliferation and Migration of Vascular Smooth Muscle Cells Induced by the Platelet-Derived Growth Factor” (J Nat Prod, 2016).
Calls of active or inactive are those of the source. No cut-off for these calls is given here.

Assays:
VSMC [1] = experiment: Antiproliferative activity against PDGF-BB-stimulated rat VSMC at 10 to 30 uM preincubated for 24 hrs followed by PDGF-BB addition measured after 24 hrs by MTT assay; assay type: functional, cell-based
Procedure, shortened: (§1)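 Rat aortic VSMCs seeded at 3.5 × 10^4 cells/mL and grown in DMEM/10% FBS at 37 °C to 70% confluence. Serum-starved 24 h, given compound for 24 h (paclitaxel 1 μM reference), then stimulated with 25 ng/mL PDGF-BB for 24 h. MTT 5 mg/mL in serum-free DMEM for 4 h, DMSO solubilisation, absorbance read at 565 nm. Means ± SEM of triplicates.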

VSMC [2] = experiment: Antimigratory activity against PDGF-BB-stimulated rat VSMC at 10 to 30 uM preincubated for 2 hrs followed by PDGF-BB addition measured after 48 hrs by scratch wound-healing assay; assay type: functional, cell-based
Procedure, shortened: (§2)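 Rat aortic VSMCs (enzymatic dispersion; DMEM, 10% FBS) grown in 12-well plates to >90% confluence, serum-starved 24 h, scratched with two lines and imaged at 0 h. Pretreated 2 h with compound (paclitaxel 1 μM as reference), then 25 ng/mL PDGF-BB for 48 h. Fixed in 100% MeOH, stained with 0.5% crystal violet, migration area quantified from images. Means ± SEM of triplicate experiments.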

[3] = Cytotoxicity against rat VSMC assessed as decrease in cell viability at 10 to 30 uM after 48 hrs by MTT assay; assay type: cell-based
Procedure, shortened: (§3)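 Rat aortic VSMCs seeded at 3.5 × 10^4 cells/mL in DMEM/10% FBS and grown to 70% confluence, then serum-free for 24 h. Exposed to compound for 48 h without PDGF (digitonin 100 μg/mL reference). Viability by MTT: 5 mg/mL for 4 h, DMSO, absorbance at 565 nm. Means ± SEM.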

VSMC [4] = experiment: Antimigratory activity against PDGF-BB-stimulated rat VSMC preincubated for 2 hrs followed by PDGF-BB addition measured after 48 hrs by scratch wound-healing assay; assay type: functional, cell-based; procedure, shortened: as §2
[5] = (§4) Antimigratory activity against PDGF-BB-stimulated rat VSMC at 30 uM preincubated for 2 hrs followed by PDGF-BB addition measured after 48 hrs by scratch wound-healing assay; assay type: functional; procedure, shortened: as §2
VSMC [6] = experiment: Antimigratory activity against PDGF-BB-stimulated rat VSMC preincubated for 2 hrs followed by PDGF-BB addition measured after 48 hrs by photograph-based scratch wound-healing assay; assay type: functional, cell-based; procedure, shortened: as §2
[7] = Antimigratory activity against PDGF-BB-stimulated rat VSMC at 10 uM preincubated for 2 hrs followed by PDGF-BB addition measured after 48 hrs by scratch wound-healing assay; assay type: functional; procedure, shortened: as §2
[8] = Cytotoxicity against rat VSMC assessed as decrease in cell viability at 5 uM after 48 hrs by MTT assay; assay type: cell-based; procedure, shortened: as §3
[9] = Antiproliferative activity against PDGF-BB-stimulated rat VSMC at 5 uM preincubated for 24 hrs followed by PDGF-BB addition measured after 24 hrs by MTT assay relative to control; assay type: functional; procedure, shortened: as §1
[10] = Cytotoxicity against rat VSMC assessed as decrease in cell viability at 30 uM after 48 hrs by MTT assay; assay type: cell-based; procedure, shortened: as §3
VSMC [11] = experiment: as §4; assay type: functional; procedure, shortened: as §2
VSMC [12] = experiment: Antiproliferative activity against PDGF-BB-stimulated rat VSMC at 30 uM preincubated for 24 hrs followed by PDGF-BB addition measured after 24 hrs by MTT assay; assay type: functional, cell-based; procedure, shortened: as §1

Row | SMILES | inhibition (VSMC [1]) | Activity (VSMC [2]) | Activity [3] | Activity [8] | inhibition at 5 µM [9] | other results
1 | CC(=O)O[C@@H]1C[C@@H](C(C)C)[C@]2(C)CC[C@@]3(C)[C@H]4C(=CC[C@]3(C)[C@@H]12)[C@@]1(C)CC[C@H](O)C(C)(C)[C@@H]1C[C@@H]4O | Active | Active | Toxic |  |  | 
2 | CC(=O)O[C@H]1CC[C@]2(C)C3=CC[C@]4(C)[C@H]5[C@H](O)C[C@@H](C(C)C)[C@]5(CO)CC[C@@]4(C)[C@@H]3[C@@H](O)C[C@H]2C1(C)C |  |  | Non-Toxic |  |  | Activity (VSMC [4]): Dose-dependent effect; Activity [5]: 57.6%; Activity (VSMC [6]): Dose-dependent effect; Activity [7]: 38.5%
3 | CC(=O)O[C@@H]1C[C@@H](C(C)C)[C@]2(C)CC[C@@]3(C)[C@H]4C(=CC[C@]3(C)[C@@H]12)[C@@]1(C)C=CC(=O)C(C)(C)[C@@H]1C[C@@H]4O | Active |  | Toxic | Non-Toxic | 41.1% | 
4 | CC(C)[C@@H]1C[C@@H]2OC[C@]13CC[C@@]1(C)[C@H]4C(=CC[C@]1(C)[C@@H]23)[C@@]1(C)CC[C@H](O)C(C)(C)[C@@H]1C[C@@H]4O | Active | Active | Toxic | Non-Toxic | 62.6% | 
5 | CC(=O)OC[C@@]12CC[C@@]3(C)[C@H]4C(=CC[C@]3(C)[C@H]1[C@H](O)C[C@H]2C(C)C)[C@@]1(C)CC[C@H](OC(C)=O)C(C)(C)[C@@H]1C[C@@H]4O |  |  |  |  |  | Activity [10]: Toxic; Activity (VSMC [11]): Active; inhibition (VSMC [12]): Active
